How the values were obtained:
[1] = target: Cannabinoid receptor 2 (Homo sapiens, UniProt P34972); experiment: Displacement of [3H]CP-55940 from human CB2 receptor expressed in CHO cells; type: cell-based
Procedure, shortened: (§1)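 Membranes (50 µg) from HEK-293 cells stably expressing human CB1 (DMEM, 10% FBS) or CHO cells stably expressing human CB2 (DMEM, 10% FCS). Incubated with 0.5 nM [3H]CP55,940 and test compound (1 nM–10 µM) in buffer with BSA 5 mg/mL, 1 h at 30 °C. Filtration, scintillation counting. Ki from displacement data; three experiments in triplicate.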

[2] = system: Mus musculus; experiment: Suppression of spontaneous activity in mouse at 30 mg/kg, iv; type: functional
Procedure, shortened: (§2)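 Mice dosed iv in ethanol:emulphor:saline 1:1:18. After the 4-min tail-flick retest, each mouse spent 10 min in a photocell cage where beam interruptions were counted. Activity expressed as % of vehicle group, 6 mice/dose. ED50 from regression against log dose, in µmol/kg. Maximum dose 30 mg/kg.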

[3] = system: Mus musculus; experiment: Hypothermic activity in mouse assessed as change in rectal temperature at 30 mg/kg, iv after 4 mins; type: functional
Procedure, shortened: (§3)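 A separate group of mice had rectal temperature taken by thermistor probe inserted 25 mm, before and 4 min after iv dosing in ethanol:emulphor:saline 1:1:18. Change is the pre minus post difference. ED50 from regression against log dose, in µmol/kg; otherwise maximal change given with its dose. Maximum dose 30 mg/kg.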

[4] = system: Mus musculus; experiment: Antinociceptive activity in mouse at 30 mg/kg, iv by tail filck test; type: functional
Procedure, shortened: (§4)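 Mouse tail flick to radiant heat from bright light, 10-s cutoff. Baseline latency taken, then iv tail-vein dosing in ethanol:emulphor:saline 1:1:18, 0.1 mL/10 g. Retested 4 min later. Result expressed as %MPE, 6 mice/dose. ED50 from least-squares linear regression against log dose, in µmol/kg. Doses above 30 mg/kg not given.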

[5] = target: Cannabinoid receptor 1 (Homo sapiens, UniProt P21554); experiment: Displacement of [3H]CP-55940 from human CB1 receptor expressed in HEK293 cells; type: cell-based; procedure, shortened: as §1
[6] = system: Mus musculus; experiment: Induction of ring immobility in mouse at 30 mg/kg, iv; type: functional
Procedure, shortened: (§5)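 Right after the temperature reading, iv-dosed mice (ethanol:emulphor:saline 1:1:18) were placed on a 5.5-cm ring set 16 cm high. Time spent motionless over 5 min was recorded. ED50 from regression against log dose, in µmol/kg; otherwise maximal effect given with its dose. Maximum dose 30 mg/kg.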

[7] = system: Mus musculus; experiment: Suppression of spontaneous activity in iv dosed mouse; type: functional; procedure, shortened: as §2
[8] = system: Mus musculus; experiment: Induction of ring immobility in iv dosed mouse; type: functional; procedure, shortened: as §5
[9] = system: Mus musculus; experiment: Hypothermic activity in iv dosed mouse assessed as change in rectal temperature after 4 mins; type: functional; procedure, shortened: as §3
[10] = system: Mus musculus; experiment: Antinociceptive activity in iv dosed mouse by tail filck test; type: functional; procedure, shortened: as §4

Sequence of Cannabinoid receptor 2 (P34972 whole entry): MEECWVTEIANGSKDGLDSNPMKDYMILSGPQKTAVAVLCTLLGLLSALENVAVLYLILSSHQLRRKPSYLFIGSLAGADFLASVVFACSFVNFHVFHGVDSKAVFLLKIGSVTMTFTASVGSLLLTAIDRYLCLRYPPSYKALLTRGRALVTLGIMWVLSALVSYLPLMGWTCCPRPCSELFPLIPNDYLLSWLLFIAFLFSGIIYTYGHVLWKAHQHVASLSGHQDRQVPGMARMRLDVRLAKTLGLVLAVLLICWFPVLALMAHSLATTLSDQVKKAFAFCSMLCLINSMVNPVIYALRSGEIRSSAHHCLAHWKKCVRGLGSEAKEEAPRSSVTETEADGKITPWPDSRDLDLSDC
Sequence of Cannabinoid receptor 1 (P21554 whole entry): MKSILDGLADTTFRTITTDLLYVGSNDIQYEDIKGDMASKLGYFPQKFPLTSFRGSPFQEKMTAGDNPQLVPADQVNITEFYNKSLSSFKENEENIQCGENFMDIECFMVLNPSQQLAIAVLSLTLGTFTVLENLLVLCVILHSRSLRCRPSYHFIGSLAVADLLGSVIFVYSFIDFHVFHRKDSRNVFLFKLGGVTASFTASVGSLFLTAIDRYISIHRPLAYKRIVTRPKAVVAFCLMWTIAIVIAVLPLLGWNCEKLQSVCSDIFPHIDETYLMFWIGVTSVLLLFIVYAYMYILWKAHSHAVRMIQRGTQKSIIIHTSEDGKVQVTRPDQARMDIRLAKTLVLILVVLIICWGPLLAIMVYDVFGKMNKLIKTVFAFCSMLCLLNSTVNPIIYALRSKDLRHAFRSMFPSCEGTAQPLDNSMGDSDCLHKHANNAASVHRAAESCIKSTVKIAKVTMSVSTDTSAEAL

CCCCCCC(C)(C)c1ccc(OCC/C=C\C/C=C\CCCC(=O)N[C@H](C)CO)cc1
Ki [1]: 78.2 nM | Activity [2]: 44.9% | Activity [3]: -0.5 °C | Activity [4]: 30.7% | Ki [5]: 195 nM | Activity [6]: 13.4%

C[C@H](CO)NC(=O)CCC/C=C\C/C=C\CCOc1cccc(C(C)(C)CCCCO)c1
ED50 [7]: 1.1 µmol/kg | Ki [1]: 10.9 nM | ED50 [8]: 0.7 µmol/kg | Ki [5]: 79 nM | ED50 [9]: 2.8 µmol/kg | ED50 [10]: 0.6 µmol/kg

C[C@H](CO)NC(=O)CCC/C=C\C/C=C\CCOc1cccc(C(C)(C)CCCCBr)c1
ED50 [7]: 0.7 µmol/kg | Ki [1]: 7.46 nM | ED50 [8]: 1.4 µmol/kg | Ki [5]: 8.87 nM | ED50 [9]: 2.1 µmol/kg | ED50 [10]: 0.8 µmol/kg

C[C@H](CO)NC(=O)CCC/C=C\C/C=C\CCOc1cccc(C(C)(C)CCCCN=[N+]=[N-])c1
ED50 [7]: 0.2 µmol/kg | Ki [1]: 2.52 nM | ED50 [8]: 0.3 µmol/kg | Ki [5]: 2.74 nM | ED50 [9]: 1.95 µmol/kg | ED50 [10]: 0.2 µmol/kg

CCCCCCC(C)(C)c1cccc(OCC/C=C\C/C=C\C/C=C\CCCC(=O)N[C@H](C)CO)c1
Ki [1]: 189 nM | Activity [2]: 55% | Activity [3]: -0.9 °C | Activity [4]: 61% | Ki [5]: 131 nM | Activity [6]: 22%

CCCCCCC(C)(C)c1cccc(OCC/C=C\C/C=C\CCCC(=O)N[C@H](C)CO)c1
ED50 [7]: 3.73 µmol/kg | Ki [1]: 21.5 nM | ED50 [8]: 9.66 µmol/kg | Ki [5]: 8.55 nM | ED50 [9]: 7.8 µmol/kg | ED50 [10]: 8.45 µmol/kg

CCCCCCC(C)(C)c1ccccc1/C=C\C/C=C\C/C=C\CCCC(=O)N[C@H](C)CO
ED50 [7]: 25.7 µmol/kg | Ki [1]: 257 nM | ED50 [8]: 27.7 µmol/kg | Activity [3]: -0.87 °C | Activity [4]: 50% | Ki [5]: 86.3 nM

— ChEMBL document CHEMBL1140469, “Novel, potent THC/anandamide (hybrid) analogs” (Bioorg Med Chem, 2007)
